Experimental data: ChEMBL document CHEMBL4373671, “Evaluation of anti-inflammatory activity and molecular docking study of new aza-bicyclic isoxazoline acylhydrazone derivatives” (2019)
The source made the active and inactive calls. The calls are words filed in the database; no cut-off is given here.

Tests used:
[1] = test system: Mus musculus; assay: Antiinflammatory activity in Swiss mouse assessed as reduction in dextran-induced paw edema at 10 mg/kg, po treated 1 hr prior to dextran challenge and measured every 60 mins for 4 hrs by plethysmometer analysis; format: functional, organism-based
Method in brief: (§1)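 Swiss mice were given an oral dose in saline + 5% DMSO 1 h before intraplantar 0.2% dextran (50 μL) into the right hind paw. Paw volume was measured by plethysmometer every 60 min up to 4 h, as the difference from the contralateral saline paw.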

[2] = test system: Mus musculus; assay: Antiinflammatory activity in Swiss mouse assessed as inhibition of bradykinin-induced paw edema at 0.5 mg/kg, po treated 1 hr prior to bradykinin challenge measured after 15 to 90 mins by plethysmometer analysis; format: functional, organism-based
Method in brief: (§2)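 Mice were given captopril 5 mg kg–1 1 h before the bradykinin challenge to block kininases. Oral dosing (vehicle saline + 5% DMSO) preceded intraplantar bradykinin (10 nmol, 50 μL) into the right hind paw by 1 h. Plethysmometer readings at 15, 30, 60 and 90 min, relative to the contralateral paw.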

[3] = test system: Mus musculus; assay: Antiinflammatory activity against carrageenan-induced air pouch inflammatory Swiss mouse model assessed as number of polymorphonuclear leucocytes in air pouch at 15 mg/kg, po treated for 1 hr prior to carrageenan administration and measured after 6 hrs (reference value: 13.76 +/- 0.55X10'6/ml); format: functional
[4] = test system: Mus musculus; assay: Antiinflammatory activity against carrageenan-induced air pouch inflammatory Swiss mouse model assessed as number of polymorphonuclear leucocytes in air pouch at 30 mg/kg, po treated for 1 hr prior to carrageenan administration and measured after 6 hrs (reference value: 13.76 +/- 0.55X10'6/ml); format: functional
[5] = test system: Mus musculus; assay: Antiinflammatory activity against carrageenan-induced air pouch inflammatory Swiss mouse model assessed as number of polymorphonuclear leucocytes in air pouch at 60 mg/kg, po treated for 1 hr prior to carrageenan administration and measured after 6 hrs (reference value: 13.76 +/- 0.55X10'6/ml); format: functional
[6] = test system: Mus musculus; assay: Antiinflammatory activity against carrageenan-induced air pouch inflammatory Swiss mouse model assessed as number of polymorphonuclear leucocytes in air pouch at 120 mg/kg, po treated for 1 hr prior to carrageenan administration and measured after 6 hrs (reference value: 13.76 +/- 0.55X10'6/ml); format: functional
[7] = test system: Mus musculus; assay: Antiinflammatory activity against carrageenan-induced air pouch inflammatory Swiss mouse model assessed as inhibition of PMNL cell migration in air pouch at 15 mg/kg, po treated 1 hr prior to carrageenan administration and measured after 6 hrs relative to control; format: functional
[8] = test system: Mus musculus; assay: Antiinflammatory activity against carrageenan-induced air pouch inflammatory Swiss mouse model assessed as inhibition of PMNL cell migration in air pouch at 30 mg/kg, po treated 1 hr prior to carrageenan administration and measured after 6 hrs relative to control; format: functional
[9] = test system: Mus musculus; assay: Antiinflammatory activity against carrageenan-induced air pouch inflammatory Swiss mouse model assessed as inhibition of PMNL cell migration in air pouch at 60 mg/kg, po treated 1 hr prior to carrageenan administration and measured after 6 hrs relative to control; format: functional
[10] = test system: Mus musculus; assay: Antiinflammatory activity against carrageenan-induced air pouch inflammatory Swiss mouse model assessed as inhibition of PMNL cell migration in air pouch at 120 mg/kg, po treated 1 hr prior to carrageenan administration and measured after 6 hrs relative to control; format: functional
[11] = test system: Mus musculus; assay: Antiinflammatory activity against carrageenan-induced air pouch inflammatory Swiss mouse model assessed as TNF-alpha level in air pouch exudate at 15 mg/kg, po treated 1 hr prior to carrageenan administration and measured after 6 hrs by sandwich ELISA (reference value: 425.17 pg/ml); format: functional
[12] = test system: Mus musculus; assay: Antiinflammatory activity against carrageenan-induced air pouch inflammatory Swiss mouse model assessed as IL-1beta level in air pouch exudate at 15 mg/kg, po treated 1 hr prior to carrageenan administration and measured after 6 hrs by sandwich ELISA (reference value: 564.06 pg/ml); format: functional
[13] = test system: Mus musculus; assay: Antiinflammatory activity against carrageenan-induced paw edema in Swiss mouse assessed as reduction in paw edema at 15 mg/kg, po administered 1 hr prior to carrageenan challenge and measured after 2 to 6 hrs by plethysmometric analysis; format: functional, organism-based
Method in brief: (§3)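 Male Swiss mice (25–30 g, fasted 8 h), dosed orally in saline + 5% DMSO 1 h before 50 μL 1% carrageenan into the right hind paw. Paw volume read by plethysmometer before challenge and at 2, 4 and 6 h. Edema taken as the volume difference from the saline-injected contralateral paw. Two-way ANOVA with Tukey.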

[14] = test system: Mus musculus; assay: Antiinflammatory activity in Swiss mouse assessed as inhibition of acetic acid-induced increase in vascular permeability at 15 mg/kg, po treated 1 hr prior to acetic acid challenge and measured after 30 mins by Evans blue dye based assay; format: functional, organism-based
Method in brief: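 Male Swiss mice received 15 mg kg–1 p.o. or vehicle (saline + 5% DMSO). After 1 h, under ketamine/xylazine (8:2 v/v, i.p.), 0.2 mL 1% Evans blue was given retro-orbitally, then 0.5 mL 1% acetic acid i.p. At 30 min the peritoneal cavity was washed with saline; exudate was centrifuged (2000 rpm, 10 min) and supernatant absorbance read at 610 nm.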

[15] = test system: Mus musculus; assay: Antiinflammatory activity in Swiss mouse assessed as reduction in dextran-induced paw edema at 15 mg/kg, po treated 1 hr prior to dextran challenge and measured every 60 mins for 4 hrs by plethysmometer analysis; format: functional, organism-based; method in brief: as §1
[16] = test system: Mus musculus; assay: Antiinflammatory activity in Swiss mouse assessed as inhibition of histamine-induced paw edema at 15 mg/kg, po treated 1 hr prior to histamine challenge measured after 15 mins by plethysmometer analysis; format: functional, organism-based
Method in brief: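 Swiss mice were dosed at 15 mg kg–1 orally in saline + 5% DMSO 1 h before injection of histamine (100 μg, 50 μL) into the right hind paw. Paw volume was measured by plethysmometer at 15, 30, 60 and 90 min, relative to the contralateral saline paw.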

[17] = test system: Mus musculus; assay: Antiinflammatory activity in Swiss mouse assessed as inhibition of 5-HT-induced paw edema at 15 mg/kg, po treated 1 hr prior to 5-HT challenge measured after 30 mins by plethysmometer analysis; format: functional, organism-based
Method in brief: (§4)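 Male Swiss mice received 15 mg kg–1 p.o. (saline + 5% DMSO) 1 h before intraplantar 5-HT (100 μg in 50 μL) into the right hind paw. Plethysmometer readings at 15, 30, 60 and 90 min. Edema expressed as volume difference from the contralateral saline paw.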

[18] = test system: Mus musculus; assay: Antiinflammatory activity in Swiss mouse assessed as reduction in bradykinin-induced paw edema volume at 15 mg/kg, po treated 1 hr prior to bradykinin challenge measured after 15 to 30 mins by plethysmometer analysis; format: functional, organism-based; method in brief: as §2
[19] = test system: Mus musculus; assay: Antiinflammatory activity in Swiss mouse assessed as reduction in compound 48/80-induced paw edema at 15 mg/kg, po treated 1 hr prior to compound 48/80 challenge measured after 15 to 30 mins by plethysmometer analysis; format: functional, organism-based
[20] = test system: Mus musculus; assay: Antiinflammatory activity in Swiss mouse assessed as reduction in BthTX-2-induced paw edema at 15 mg/kg, po treated 1 hr prior to BthTX-2 challenge measured after 15 to 45 mins by plethysmometer analysis; format: functional, organism-based
[21] = test system: Mus musculus; assay: Antiinflammatory activity in Swiss mouse assessed as reduction in dextran-induced paw edema at 15 mg/kg, po treated 1 hr prior to dextran challenge and measured after 3 to 4 hrs by plethysmometer analysis; format: functional, organism-based; method in brief: as §1
[22] = test system: Mus musculus; assay: Antiinflammatory activity in Swiss mouse assessed as inhibition of 5-HT-induced paw edema assessed as reduction in paw volume at 15 mg/kg, po treated 1 hr prior to 5-HT challenge and measured after 15 to 90 mins by plethysmometer analysis; format: functional, organism-based; method in brief: as §4
[23] = test system: Mus musculus; assay: Antiinflammatory activity against carrageenan-induced air pouch inflammatory Swiss mouse model assessed as TNF-alpha level in air pouch exudate at 10 mg/kg, po treated 1 hr prior to carrageenan administration and measured after 6 hrs by sandwich ELISA (reference value: 425.17 pg/ml); format: functional
[24] = test system: Mus musculus; assay: Antiinflammatory activity against carrageenan-induced air pouch inflammatory Swiss mouse model assessed as number of polymorphonuclear leucocytes in air pouch at 10 mg/kg, po treated for 1 hr prior to carrageenan administration and measured after 6 hrs (reference value: 13.76 +/- 0.55X10'6/ml); format: functional
[25] = test system: Mus musculus; assay: Antiinflammatory activity against carrageenan-induced air pouch inflammatory Swiss mouse model assessed as inhibition of PMNL cell migration in air pouch at 10 mg/kg, po treated 1 hr prior to carrageenan administration and measured after 6 hrs relative to control; format: functional
[26] = test system: Mus musculus; assay: Antiinflammatory activity against carrageenan-induced air pouch inflammatory Swiss mouse model assessed as IL-1beta level in air pouch exudate at 10 mg/kg, po treated 1 hr prior to carrageenan administration and measured after 6 hrs by sandwich ELISA (reference value: 564.06 pg/ml); format: functional
[27] = test system: Mus musculus; assay: Antiinflammatory activity against carrageenan-induced paw edema in Swiss mouse assessed as reduction in paw edema at 10 mg/kg, po administered 1 hr prior to carrageenan challenge and measured after 2 to 6 hrs by plethysmometer analysis; format: functional, organism-based; method in brief: as §3

CN1CCC(=C2c3ccccc3C=Cc3ccccc32)CC1
Activity [1]: Active

C[C@@H]1C[C@H]2[C@@H]3CCC4=CC(=O)C=C[C@]4(C)[C@@]3(F)[C@@H](O)C[C@]2(C)[C@@]1(O)C(=O)CO
inhibition [2]: Active

O=C(N/N=C\c1ccc(Cl)cc1)C1=NO[C@@H]2[C@H]1CCN2C(=O)c1ccc(Cl)cc1 (racemic)
Activity [3]: 3.33 ×10⁶ /ml
Activity [4]: 4.97 ×10⁶ /ml
Activity [5]: 5.94 ×10⁶ /ml
Activity [6]: 6.1 ×10⁶ /ml
inhibition in vivo at 15 mg/kg [7]: 76%
inhibition in vivo at 30 mg/kg [8]: 64%
inhibition in vivo at 60 mg/kg [9]: 57%
inhibition in vivo at 120 mg/kg [10]: 56%
Activity [11]: 271.6 pg/mL
Activity [12]: 323.11 pg/mL
Activity [13]: Active
inhibition [14]: Active
Activity [15]: Active
inhibition [16]: Active
inhibition [17]: Active
Activity [18]: Active
inhibition [19]: Active
Activity [20]: Active

COc1ccc(/C=N\NC(=O)C2=NO[C@@H]3[C@H]2CCN3C(=O)c2ccc([N+](=O)[O-])cc2)cc1 (racemic)
Activity [3]: 4.6 ×10⁶ /ml
Activity [4]: 6.72 ×10⁶ /ml
Activity [5]: 8.98 ×10⁶ /ml
Activity [6]: 12.72 ×10⁶ /ml
inhibition in vivo at 15 mg/kg [7]: 67%
inhibition in vivo at 30 mg/kg [8]: 51%
inhibition in vivo at 60 mg/kg [9]: 35%
inhibition in vivo at 120 mg/kg [10]: 8%
Activity [11]: 305.88 pg/mL
Activity [12]: 358.28 pg/mL
Activity [13]: Active
inhibition [14]: Active
Activity [21]: Active
inhibition [16]: Active
inhibition [22]: Active
Activity [18]: Active
inhibition [19]: Active
Activity [20]: Active

COc1ccc2c(c1)c(CC(=O)O)c(C)n2C(=O)c1ccc(Cl)cc1 [INDOMETHACIN]
Activity [23]: 458.97 pg/mL
Activity [24]: 4.84 ×10⁶ /ml
inhibition in vivo at 10 mg/kg [25]: 65%
Activity [26]: <=329.81 pg/ml
Activity [27]: Active
